A word on the inhibition: it is the drop in the measured response relative to a control, in per cent.

The results in this text go back to ChEMBL document CHEMBL4138274, “Multiflorumisides A-G, Dimeric Stilbene Glucosides with Rare Coupling Patterns from the Roots of Polygonum multiflorum” (J Nat Prod, 2018).

The test system of data set [1] is RAW264.7. In words: Antiinflammatory activity in mouse RAW264.7 cells assessed as inhibition of LPS-stimulated nitric oxide production at 20 uM after 48 hrs by Griess assay relative to control. In kind it is functional. The settings on record: RAW264.7, 48 h. An outline of the steps:
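RAW264.7 cells seeded at 4 × 10^4 per well, held 2 h at 37 °C in humidified 5% CO2, then exposed to LPS (200 ng/mL) plus serially diluted test compound for 48 h at 37 °C. Supernatant was mixed 1:1 with Griess reagent, incubated 15 min, and absorbance read at 540 nm as a nitrite measure.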

Data set [2] has as its system RAW264.7. The data set can be described thus: Cytotoxicity against LPS-stimulated mouse RAW264.7 cells assessed as effect on cell viability at 20 uM after 48 hrs by MTT assay. In kind it is cell-based. The settings on record: raw264.7, 48 h. An outline of the steps: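 Viability by MTT on RAW264.7 cells seeded at 4 × 10^4 per well and held 2 h at 37 °C in humidified 5% CO2. Cells were then treated for 48 h at 37 °C with LPS (200 ng/mL) together with serially diluted test compound.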
For orientation: Formazan colour is commonly taken as a measure of viable cells.

Take `OC[C@H]1O[C@@H](Oc2c(O)cc(O)cc2[C@@H]2[C@@H](c3ccc(O)cc3)[C@@H](c3ccc(O)cc3)[C@@H]2c2cc(O)cc(O)c2O[C@@H]2O[C@H](CO)[C@@H](O)[C@H](O)[C@H]2O)[C@H](O)[C@@H](O)[C@@H]1O`: the inhibition at 20 µM in the data set with RAW264.7 [1] was 16.8%. The Activity entry with RAW264.7 [2] is “Non-Toxic”.

`OC[C@H]1O[C@@H](Oc2c(O)cc(O)cc2[C@H]2[C@@H](c3ccc(O)cc3)c3c(O)cc(O)c(O[C@@H]4O[C@H](CO)[C@@H](O)[C@H](O)[C@H]4O)c3C[C@@H]2c2ccc(O)cc2)[C@H](O)[C@@H](O)[C@@H]1O`: the Activity entry in the data set on RAW264.7 [2] is listed as “Non-Toxic”.

Consider `C[C@@H]1C[C@H]2[C@@H]3CCC4=CC(=O)C=C[C@]4(C)[C@@]3(F)[C@@H](O)C[C@]2(C)[C@@]1(O)C(=O)CO` [DEXAMETHASONE], for which the inhibition at 20 µM with RAW264.7 [1] worked out at 60.9%.

Regarding `OC[C@H]1O[C@@H](Oc2c(O)cc(O)cc2[C@H]2[C@H](c3ccc(O)cc3)[C@@H](c3cc(O)cc(O)c3O[C@@H]3O[C@H](CO)[C@@H](O)[C@H](O)[C@H]3O)[C@@H]2c2ccc(O)cc2)[C@H](O)[C@@H](O)[C@@H]1O`, the inhibition at 20 µM in the data set with RAW264.7 [1] was found to be 16.7%. Moreover, the Activity result with RAW264.7 [2] is “Non-Toxic”.

`OC[C@H]1O[C@@H](Oc2c(O)cc(O)cc2[C@H]2[C@H](c3ccc(O)cc3)[C@H](c3cc(O)cc(O)c3O[C@@H]3O[C@H](CO)[C@@H](O)[C@H](O)[C@H]3O)[C@H]2c2ccc(O)cc2)[C@H](O)[C@@H](O)[C@@H]1O`: the inhibition at 20 µM in the data set with RAW264.7 [1] amounted to 22.4%. Besides, in the data set on RAW264.7 [2], the Activity result is “Non-Toxic”.

With `OC[C@H]1O[C@@H](Oc2c(O)cc(O)cc2[C@@H]2[C@@H](c3ccc(O)cc3)c3c(O)cc(O)c(O[C@@H]4O[C@H](CO)[C@@H](O)[C@H](O)[C@H]4O)c3C[C@H]2c2ccc(O)cc2)[C@H](O)[C@@H](O)[C@@H]1O`, the Activity entry in the data set with RAW264.7 [2] is reported as “Non-Toxic”.

Take `OC[C@H]1O[C@@H](Oc2c(O)cc(O)cc2[C@H]2[C@H](c3ccc(O)cc3)c3c(O)cc(O)c(O[C@@H]4O[C@H](CO)[C@@H](O)[C@H](O)[C@H]4O)c3C[C@H]2c2ccc(O)cc2)[C@H](O)[C@@H](O)[C@@H]1O`: in the data set with RAW264.7 [2], the Activity result is “Non-Toxic”.

`OC[C@H]1O[C@@H](Oc2c(O)cc(O)cc2[C@@H]2[C@@H](c3ccc(O)cc3)[C@H](c3ccc(O)cc3)[C@H]2c2cc(O)cc(O)c2O[C@@H]2O[C@H](CO)[C@@H](O)[C@H](O)[C@H]2O)[C@H](O)[C@@H](O)[C@@H]1O`: the inhibition at 20 µM with RAW264.7 [1] was found to be 22%. In addition, in the data set on RAW264.7 [2], the Activity entry was “Non-Toxic”.
